Consider 95 compounds from ChEMBL document CHEMBL4513216, “Probing the Open Global Health Chemical Diversity Library for Multistage-Active Starting Points for Next-Generation Antimalarials” (ACS Infect Dis, 2020).

A short description of the series: Toxicity liver stage against HepG2, at 10uM. In kind it is cell-based. Also noted: test concentration 10 uM, cell line HepG2-A16-CD81EGFP. As to conditions: human, HepG2-A16-CD81EGFP cells; read-out: INHIBITION
The method, boiled down: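 Uninfected HepG2-A16-CD81EGFP cells, 3 × 10^3 per well, 1536-well, plated on prespotted compound at 10 μM final, parasite-free screening media added to match infected plates; puromycin 10 μM positive, DMSO 0.5% negative; run in parallel with 48 h PbLuc assay at 37 °C, 5% CO2; viability by CellTiter-Glo luminescence, normalized to controls.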
With `CS(=O)(=O)NCC1(O)CCCN(C(=O)CCn2cc(Cl)cn2)CC1` (stereo not given), the cytotoxicity at 10 µM is -144%.
The same measure for `CCc1nc(C2CCCN2Cc2ccno2)no1` (stereo not given): 2.52%; for `CN(Cc1nccn1C)C(=O)C1COCC(=O)N1Cc1ccccc1` (stereo not given): 1.01%.
In the case of `CN1CCc2nc(C3CCCN(S(=O)(=O)c4ccccc4)C3)ncc2C1` (stereo not given), the cytotoxicity at 10 µM was found to be 2.67%.
To `Cc1cc(C(=O)N2CCc3ncnc(-c4cnn(C)c4)c3CC2)no1` belongs 8.88%; to `Cc1cc(C)c2nc(CN3C[C@H](CCO)[C@@H](N)C3)cc(O)c2c1`, 5.29%.
The same measure for `Cc1nc(C)n(CC2CCCN2Cc2nc3ccccc3c(=O)[nH]2)n1` (stereo not given): -4.35%; for `CC(C)OCCS(=O)(=O)N1CCN(Cc2cccn2C)CC1`: -17.3%.
To `CC(C)c1cc(N[C@@H](CO)C(N)=O)n2nccc2n1` belongs -1.28%; to `COCCN1C[C@H]2CN(C(=O)c3ccc4c(c3)OCO4)CCN2C1=O`, 13.7%.
`Cc1nn(CN(CC2CCOC2)C2CC2)c(=O)c2ccccc12` (stereo not given): the cytotoxicity at 10 µM was determined as 4.77%.
To `NC(=O)CN1CCC(C(=O)NCc2nc(-c3ccc(F)cc3)cs2)CC1` belongs -5.79%; to `CC(c1cccc(F)c1)N1CCN(Cc2nccn2C)CC1` (stereo not given), -7.81%.
The same measure for `COc1ccc(OC)c(CN(C)c2ncc(S(N)(=O)=O)s2)c1`: 5.8%; for `CN(C)S(=O)(=O)N1CCN(C(=O)c2cc(-c3ccccc3)[nH]n2)CC1`: -0.665%.
To `Cc1cccc(C2(C(=O)NCC3CCN(CC(F)(F)F)C3)CCC2)c1` (stereo not given) belongs -11.5%; to `COc1ccnc(N2CCN(C(=O)COCC(F)(F)F)CC2)n1`, -9.36%; to `Cc1cnn(CC2CCCN2C(=O)Cc2c(C)noc2Cl)c1` (stereo not given), 0.471%.
Regarding `CCOc1c(Cl)cc(/C=C/c2ncc(C(=O)O)s2)cc1OC`, the cytotoxicity at 10 µM was determined as 3.91%.
For `COc1cc(C)ccc1OCC(=O)NS(=O)(=O)c1ccc(Br)s1`, the cytotoxicity at 10 µM was -7.72%.
The same measure for `CC(=O)NCCNC(=O)c1sc(-c2ccc(Cl)cc2)nc1C`: -7.6%.
The same measure for `CCc1nc(CN2CCCC(NCc3nc4cccnc4[nH]3)C2)no1` (stereo not given): 1.92%; for `CCc1ncncc1C(=O)N1CCN(Cc2ccco2)CC1`: -4.91%; for `CC(Cn1ccnc1)NC(=O)N(C)Cc1ccc2c(c1)OCO2` (stereo not given): -16.1%.
The same measure for `CCN(C(=O)CCc1ccc2c(c1)OCO2)C1CC(=O)NC1=O` (stereo not given): -3.88%; for `CN(CCCc1cc(-c2ccccc2)n[nH]1)C(=O)CCCn1cncn1`: -147%.
For the compound `CCC(NC(=O)NCc1cc(Cl)ccc1OC)c1noc(C)n1` (stereo not given), the cytotoxicity at 10 µM came out at 4.06%.
To `CCc1noc(C(C)N(C)CC(=O)Nc2cccc(C)c2C)n1` (stereo not given) belongs 6.35%; to `CNS(=O)(=O)c1cccc(CNc2nccc(C(F)(F)F)n2)c1`, 17.2%.
Consider `NC(=O)c1nc(-c2ccc(Cl)cc2Cl)oc1N`, for which the cytotoxicity at 10 µM was determined as 2.66%.
To `CCc1nc(C2CCCN2Cc2ncc(C)c(OC)c2C)no1` (stereo not given) belongs 3.3%.
The same measure for `O=C(Cc1cccs1)N1CCC(O)(CN2CCc3ccccc3C2)C1` (stereo not given): -1.47%.
The same measure for `CN(C)C(=O)Cn1cc(C(=O)NCCc2ccc(Cl)cc2Cl)nn1`: -2.35%; for `CC(=O)N1CCC(Nc2cccc(OC(F)F)c2C)CC1`: -15.1%; for `Cc1ncc2c(n1)CCN(CCCc1nc3ccccc3o1)C2`: -18.7%.
Regarding `Cc1ncc(CN(C)C(=O)Nc2cccc(C(=O)N3CCOCC3)c2)s1`, the cytotoxicity at 10 µM is 11.6%.
For `CS(=O)(=O)CCC(=O)NC1CC(c2ccccc2Cl)C1` (stereo not given), the cytotoxicity at 10 µM was -4.19%.
The same measure for `Cc1ccc(NC2COC3(CCN(Cc4ccn(C)n4)CC3)C2)nn1` (stereo not given): -1.68%.
The same measure for `CC(C)=CCN1C[C@@H]2CC[C@H]1CN(S(=O)(=O)c1cccnc1)C2`: 3.26%.
The same measure for `N#Cc1c(Cl)nsc1N1CCN(CC2CCCCC2)CC1`: -8.67%.
For `COc1ncccc1CN1C[C@H]2CCN(c3ccc(C)nn3)C[C@H]2C1`, the cytotoxicity at 10 µM worked out at 4.59%.
To `CN(c1ccc(CNC(=O)c2c[nH]c(=O)c(Cl)c2)cc1)C1CCCCC1` belongs 88.9%; to `N#CCCN(C(=O)CN1CCCC1Cc1ccccc1)c1ccccc1` (stereo not given), -20.7%; to `CN1CCCC[C@@H]2[C@H]1[C@@H](c1ccccc1)CCN2C(=O)c1ccccc1`, -4.3%.
Consider `Cc1cc(S(=O)(=O)NC(C)(C)CN)c(F)cc1F`, for which the cytotoxicity at 10 µM was found to be 4.87%.
To `CC(C)(C)NC(=O)NC(=O)COc1nc(C(C)(C)C)no1` belongs -1.62%.
For the compound `CNc1cncc(C2CCCN(S(C)(=O)=O)C2)n1` (stereo not given), the cytotoxicity at 10 µM was 3.19%.
The same measure for `COCCNC(=O)CN(C)Cc1ccc(F)cc1Cl`: -1.02%.
To `Cc1nc2ccnn2c(C)c1CCC(=O)N1CCN(CCO)CC1` belongs -6.29%.
Turning to `COc1ccc(CNC(=O)CN2CCc3ccccc32)cc1`, the cytotoxicity at 10 µM came to 10.5%.
To `CC(NCc1nnc2n1CCCC2)c1nc(C(C)(C)C)no1` (stereo not given) belongs -39.2%; to `CCn1cncc1CN1CCc2nc3sccc3c(=O)n2CC1`, -2.55%; to `O=C(O)c1ccc(CNC(=O)C2CCN(Cc3ccco3)CC2)s1`, -0.861%.
The same measure for `O=C(NCC1CC1)[C@@H]1CC[C@@H]2[C@@H](CCN2Cc2ccc(F)c(F)c2)O1`: 8.33%; for `CO[C@H]1CN(Cc2cc(Cn3cncn3)c(C)cc2C)CC[C@H]1N`: -7.29%.
To `O=C(c1ccoc1)N1CCCN(C(=O)c2ccc(C3CCCN3)s2)CC1` (stereo not given) belongs 1.27%; to `CNC(=O)C1(N2CCC[C@H]2C(=O)NC2CCCCC2)CCOCC1`, -1.25%.
Take `CC(C)(C)OC(=O)NC1(c2noc(-c3ccco3)n2)CCC1`: the cytotoxicity at 10 µM was -0.657%.
For `c1cnc(N2CCCC(NCc3ccc(-n4ccnc4)cc3)C2)nc1` (stereo not given), the cytotoxicity at 10 µM is -7.55%.
To `CCOCC1CN(S(=O)(=O)N(C)C)Cc2cnn(CC)c21` (stereo not given) belongs 2.26%; to `CCc1nc(C2CCCN2C(=O)CCn2cncn2)no1` (stereo not given), -5.63%; to `Cc1cccc(NC2CCN(C(=O)Nc3ccc(F)c(F)c3)CC2)n1`, 9.59%.
To `CC(C)c1nc(C2CCCN(C(=O)c3ccc4nncn4c3)C2)no1` (stereo not given) belongs -4.38%; to `CS(=O)(=O)Nc1cccc(CNC(=O)CCNC(=O)c2cccs2)c1`, 0.466%.
In the case of `Cc1nc(CC(=O)N2CCCC2c2nc(C(C)C)no2)cs1` (stereo not given), the cytotoxicity at 10 µM is 4.33%.
The same measure for `CC(=O)N1CCO[C@@H]2CN(C(=O)c3ccc4ccccc4c3)CC[C@@H]2C1`: 1.35%; for `CC(C)(C)c1ncc(C(=O)NC(C(N)=O)c2ccccc2)s1` (stereo not given): -1.96%; for `Cc1nn(C)c2ncnc(N3CCC(O)(CN4CCCC4)CC3)c12`: 2.68%.
With `Cc1cccc(NC(=O)N2CCC(CO)(Nc3ccccc3)CC2)c1`, the cytotoxicity at 10 µM stood at 0.045%.
As for `Cc1occc1C(=O)N1C[C@@H]2CCCO[C@@H]2[C@H](N(C)Cc2ccco2)C1`, the cytotoxicity at 10 µM was found to be 6.67%.
`CNC(=O)CN(C)c1cncc(OCc2ccccc2)n1`: the cytotoxicity at 10 µM amounted to 1.15%.
To `CN(C)S(=O)(=O)N1CCC(c2ccncc2)CC1` belongs -27.6%; to `CNC(=O)CN1CCC(NC(=O)CC(C)CCc2ccccc2)CC1` (stereo not given), 8.47%.
The same measure for `O=C1CC(c2ccncc2)c2c(c(C(=O)O)cn2-c2ccccc2)N1` (stereo not given): -3.7%; for `Cc1ncoc1C(=O)N1C[C@@H]2COC[C@]2(c2nnc(C3CC3)o2)C1`: -2.08%; for `Cc1n[nH]c(C)c1NC(=O)CN1CCCC1c1noc(C2CC2)n1` (stereo not given): 2.94%.
The same measure for `Cn1cncc1-c1nnc([C@H]2CCN(Cc3ccc(CO)o3)C2)o1`: -4.09%; for `CC(C)c1nccn1C1CCCN(C(=O)c2cn3cccnc3n2)C1` (stereo not given): -3.63%; for `Cc1ccc(CC(NC(=O)Cn2cnnn2)c2ccccn2)cc1` (stereo not given): 1.72%.
For the compound `N#Cc1ncn(Cc2c(F)cccc2Cl)n1`, the cytotoxicity at 10 µM is -3.94%.
The same measure for `CCCc1ccc(OC23CCCN(CC2)C3)c(OC)c1` (stereo not given): -17.3%.
To `Cn1cc(S(=O)(=O)Nc2ccc3[nH]c(C4CCC4)nc3c2)cn1` belongs -8.36%.
The same measure for `O=C(Cc1ccccc1)C1CCCN(Cc2cncn2C2CCCC2)C1` (stereo not given): -1.11%; for `CCC(CNC(C)=O)(OC)c1ccccc1` (stereo not given): 1.97%; for `CC(C)CCN1CC2(CCN(C3CCCOC3)CC2)OC1=O` (stereo not given): 6.31%.
For the compound `O=C1CCC(=O)N1CCn1nnc(-c2ccc(Br)cc2)n1`, the cytotoxicity at 10 µM was found to be 4.26%.
The same measure for `Cc1ccc(-c2csc(N)c2C#N)cc1`: -1.61%; for `CCN(Cc1cnn(C)c1)C[C@H]1CC[C@@H](Cc2ccc(C)nc2)O1`: 5.24%; for `c1coc(CN2CCn3c(COCC4CC4)nnc3C2)c1`: 6.28%.
To `CN(C)C(=O)CN1CCC2(CCCN(Cc3ccoc3)C2)C1=O` (stereo not given) belongs -103%.
The same measure for `NC(=O)N1CCCC(C(=O)NCCOc2ccc(F)c(F)c2)C1` (stereo not given): 2.94%.
In the case of `Cc1cc(C(=O)NC(C)Cc2cccc(Cl)c2)n(C)n1` (stereo not given), the cytotoxicity at 10 µM was determined as 10.9%.
To `CC(O)c1cccc(N2CCC3(CC2)Nc2ccccc2NC3=O)n1` (stereo not given) belongs -10.6%; to `CC(=O)N1CCC2(CCN(C(=O)c3ccc(F)c(C(F)(F)F)c3)C2)C1` (stereo not given), -76.1%.
The same measure for `Cc1ccc(C(C)NCCc2nccn2Cc2ccccc2)o1` (stereo not given): 1.98%.
